Columns and labels:
MIA PaCa-2 [1] = assay: Effect on AKT1 gene expression in human MIAPaCa2 cells at 400 nM after 6 hrs by RNA sequence analysis relative to control; format: functional
Summary of the method: (§1)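 PANC-1 (0.35 x 10^6) or MIA PaCa-2 (1.5 x 10^6) cells seeded overnight in 60 mm plates, then exposed to 400 nM compound for 6 or 24 h; untreated cells as controls. Cells were mycoplasma-free and STR-certified. Differential expression by RNA-seq, called at FDR < 0.1.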

PANC-1 [2] = assay: Effect on GLI4 gene expression in human PANC1 cells at 400 nM after 24 hrs by RNA sequence analysis relative to control; format: functional; summary of the method: as §1
MIA PaCa-2 [3] = assay: Effect on TP73 gene expression in human MIAPaCa2 cells at 400 nM after 6 hrs by RNA sequence analysis relative to control; format: functional
Summary of the method: (§2)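 RNA-seq: cells seeded overnight in 60 mm plates (PANC-1 0.35 x 10^6, MIA PaCa-2 1.5 x 10^6 cells/well), then exposed to 400 nM compound for 6 or 24 h against untreated controls. Cell lines mycoplasma-free by RNA-capture ELISA and STR-profiled. Differentially expressed genes called at FDR < 0.1.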

MIA PaCa-2 [4] = assay: Effect on MAPK11 gene expression in human MIAPaCa2 cells at 400 nM after 6 hrs by RNA sequence analysis relative to control; format: functional
MIA PaCa-2 [5] = assay: Effect on GLI2 gene expression in human MIAPaCa2 cells at 400 nM after 24 hrs by RNA sequence analysis relative to control; format: functional; summary of the method: as §1
PANC-1 [6] = assay: Effect on TEAD3 gene expression in human PANC1 cells at 400 nM after 24 hrs by RNA sequence analysis relative to control; format: functional; summary of the method: as §2
MIA PaCa-2 [7] = assay: Effect on ULK1 gene expression in human MIAPaCa2 cells at 400 nM after 24 hrs by RNA sequence analysis relative to control; format: functional; summary of the method: as §2
PANC-1 [8] = assay: Effect on PRKCZ gene expression in human PANC1 cells at 400 nM after 24 hrs by RNA sequence analysis relative to control; format: functional; summary of the method: as §2
[9] = Solubility of the compound in saline; format: physicochemical
Mus musculus [10] = assay: Toxicity in CD-1 nude mouse xenografted with human MIAPaCa2 cells assessed as change in tumor ulceration at 15 mg/kg, iv administered twice weekly for 4 weeks measured for 40 days; format: organism-based; details: in vivo, 960 h
PANC-1 [11] = assay: Effect on PARD6A gene expression in human PANC1 cells at 400 nM after 6 hrs by RNA sequence analysis relative to control; format: functional
MIA PaCa-2 [12] = assay: Effect on PRKCZ gene expression in human MIAPaCa2 cells at 400 nM after 6 hrs by RNA sequence analysis relative to control; format: functional; summary of the method: as §2
MIA PaCa-2 [13] = assay: Effect on GLI4 gene expression in human MIAPaCa2 cells at 400 nM after 6 hrs by RNA sequence analysis relative to control; format: functional; summary of the method: as §1
MIA PaCa-2 [14] = assay: Effect on AKT1S1 gene expression in human MIAPaCa2 cells at 400 nM after 24 hrs by RNA sequence analysis relative to control; format: functional; summary of the method: as §1
MIA PaCa-2 [15] = assay: Effect on TEAD2 gene expression in human MIAPaCa2 cells at 400 nM after 24 hrs by RNA sequence analysis relative to control; format: functional; summary of the method: as §2
MIA PaCa-2 [16] = assay: Effect on SHC2 gene expression in human MIAPaCa2 cells at 400 nM after 24 hrs by RNA sequence analysis relative to control; format: functional; summary of the method: as §2
PANC-1 [17] = assay: Effect on IQSEC1 gene expression in human PANC1 cells at 400 nM after 24 hrs by RNA sequence analysis relative to control; format: functional; summary of the method: as §1
MIA PaCa-2 [18] = assay: Effect on IGF2 gene expression in human MIAPaCa2 cells at 400 nM after 24 hrs by RNA sequence analysis relative to control; format: functional; summary of the method: as §1
PANC-1 [19] = assay: Effect on PRKCZ gene expression in human PANC1 cells at 400 nM after 6 hrs by RNA sequence analysis relative to control; format: functional; summary of the method: as §2
MIA PaCa-2 [20] = assay: Effect on GLI1 gene expression in human MIAPaCa2 cells at 400 nM after 24 hrs by RNA sequence analysis relative to control; format: functional; summary of the method: as §1
PANC-1 [21] = assay: Effect on PFKFB4 gene expression in human PANC1 cells at 400 nM after 24 hrs by RNA sequence analysis relative to control; format: functional
MIA PaCa-2 [22] = assay: Effect on PCK2 gene expression in human MIAPaCa2 cells at 400 nM after 24 hrs by RNA sequence analysis relative to control; format: functional
PANC-1 [23] = assay: Effect on mLST8 gene expression in human PANC1 cells at 400 nM after 24 hrs by RNA sequence analysis relative to control; format: functional; summary of the method: as §2
PANC-1 [24] = assay: Effect on AKT1S1 gene expression in human PANC1 cells at 400 nM after 6 hrs by RNA sequence analysis relative to control; format: functional; summary of the method: as §1
MIA PaCa-2 [25] = assay: Effect on PCK2 gene expression in human MIAPaCa2 cells at 400 nM after 6 hrs by RNA sequence analysis relative to control; format: functional
PANC-1 [26] = assay: Effect on PIK3R2 gene expression in human PANC1 cells at 400 nM after 24 hrs by RNA sequence analysis relative to control; format: functional
PANC-1 [27] = assay: Effect on TEAD2 gene expression in human PANC1 cells at 400 nM after 6 hrs by RNA sequence analysis relative to control; format: functional; summary of the method: as §2
Mus musculus [28] = assay: Nephrotoxicity in CD-1 nude mouse xenografted with human MIAPaCa2 cells at 15 mg/kg, iv administered twice weekly for 4 weeks by hematoxylin and eosin staining based assay; format: toxicity, organism-based; details: in vivo, 672 h
MIA PaCa-2 [29] = assay: Effect on mLST8 gene expression in human MIAPaCa2 cells at 400 nM after 24 hrs by RNA sequence analysis relative to control; format: functional; summary of the method: as §2
MIA PaCa-2 [30] = assay: Effect on PIK3R2 gene expression in human MIAPaCa2 cells at 400 nM after 6 hrs by RNA sequence analysis relative to control; format: functional
[31] = Selectivity ratio of IC50 for human MCF7 cells to IC50 for human MIAPaCa2 cells; format: functional
PANC-1 [32] = assay: Effect on PLXNA1 gene expression in human PANC1 cells at 400 nM after 24 hrs by RNA sequence analysis relative to control; format: functional
MIA PaCa-2 [33] = assay: Effect on SHANK2 gene expression in human MIAPaCa2 cells at 400 nM after 6 hrs by RNA sequence analysis relative to control; format: functional; summary of the method: as §2
PANC-1 [34] = assay: Effect on FASN gene expression in human PANC1 cells at 400 nM after 6 hrs by RNA sequence analysis relative to control; format: functional; summary of the method: as §1
[35] = Binding affinity to 5'-FAM/3'-TAMRA labeled human telomeric F21T G-quadruplex DNA by direct fluorescence method
Summary of the method: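 Buffer was 50 mM KCl, 10 mM Tris-HCl, 1 mM EDTA, pH 7.3, 25 °C, quartz cuvette. Quenching of ligand emission at 570 nm tracked; KD from a quadratic quenching fit.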

PANC-1 [36] = assay: Effect on PAK1 gene expression in human PANC1 cells at 400 nM after 6 hrs by RNA sequence analysis relative to control; format: functional
MIA PaCa-2 [37] = assay: Effect on AKT1S1 gene expression in human MIAPaCa2 cells at 400 nM after 6 hrs by RNA sequence analysis relative to control; format: functional; summary of the method: as §1

**Q.** For `O=C1c2ccc3c4c(c(NCCN5CCCC5)cc(c24)C(=O)N1CCCN1CCOCC1)C(=O)N(CCCN1CCOCC1)C3=O`, which log2FC (MIA PaCa-2 [1]) is on record?
**A.** The log2FC was -0.2.

**Q.** What about the log2FC (PANC-1 [2]) of the same compound?
**A.** The log2FC was -1.71.

**Q.** What about the log2FC (MIA PaCa-2 [3]) of the same compound?
**A.** The log2FC was -2.36.

**Q.** What about the log2FC (MIA PaCa-2 [4]) of the same compound?
**A.** The log2FC was -0.53.

**Q.** What about the log2FC (MIA PaCa-2 [5]) of the same compound?
**A.** Its log2FC is -1.24.

**Q.** What about the log2FC (PANC-1 [6]) of the same compound?
**A.** The log2FC was 0.07.

**Q.** And the log2FC (MIA PaCa-2 [7])?
**A.** The log2FC was -0.6.

**Q.** What about the log2FC (PANC-1 [8]) of the same compound?
**A.** The log2FC was -1.23.

**Q.** And the solubility [9]?
**A.** The solubility was greater than 10000 µg/mL.

**Q.** And the Activity (Mus musculus [10])?
**A.** Its Activity is “Non-Toxic”.

**Q.** What about the log2FC (PANC-1 [11]) of the same compound?
**A.** Its log2FC is -0.63.

**Q.** What about the log2FC (MIA PaCa-2 [12]) of the same compound?
**A.** The log2FC was -1.87.

**Q.** What about the log2FC (MIA PaCa-2 [13]) of the same compound?
**A.** Its log2FC is -1.71.

**Q.** And the log2FC (MIA PaCa-2 [14])?
**A.** The log2FC was -1.09.

**Q.** What about the log2FC (MIA PaCa-2 [15]) of the same compound?
**A.** Its log2FC is -0.91.

**Q.** What about the log2FC (MIA PaCa-2 [16]) of the same compound?
**A.** The log2FC was -1.96.

**Q.** What about the log2FC (PANC-1 [17]) of the same compound?
**A.** Its log2FC is -0.5.

**Q.** What about the log2FC (MIA PaCa-2 [18]) of the same compound?
**A.** The log2FC was 0.72.

**Q.** And the log2FC (PANC-1 [19])?
**A.** The log2FC was -1.44.

**Q.** And the log2FC (MIA PaCa-2 [20])?
**A.** Its log2FC is -0.64.

**Q.** And the log2FC (PANC-1 [21])?
**A.** Its log2FC is -0.74.

**Q.** What about the log2FC (MIA PaCa-2 [22]) of the same compound?
**A.** Its log2FC is -0.82.

**Q.** What about the log2FC (PANC-1 [23]) of the same compound?
**A.** Its log2FC is -1.72.

**Q.** What about the log2FC (PANC-1 [24]) of the same compound?
**A.** The log2FC was -0.11.

**Q.** What about the log2FC (MIA PaCa-2 [25]) of the same compound?
**A.** The log2FC was 0.26.

**Q.** And the log2FC (PANC-1 [26])?
**A.** Its log2FC is -0.88.

**Q.** What about the log2FC (PANC-1 [27]) of the same compound?
**A.** The log2FC was -0.22.

**Q.** And the Activity (Mus musculus [28])?
**A.** Its Activity is “Non-Toxic”.

**Q.** And the log2FC (MIA PaCa-2 [29])?
**A.** The log2FC was -1.28.

**Q.** And the log2FC (MIA PaCa-2 [30])?
**A.** Its log2FC is -0.55.

**Q.** And the “Ratio IC50” value [31]?
**A.** The value was greater than 20.

**Q.** What about the log2FC (PANC-1 [32]) of the same compound?
**A.** The log2FC was -1.5.

**Q.** What about the log2FC (MIA PaCa-2 [33]) of the same compound?
**A.** Its log2FC is -1.87.

**Q.** And the log2FC (PANC-1 [34])?
**A.** Its log2FC is -0.73.

**Q.** What about the Kd [35] of the same compound?
**A.** The Kd was 67 nM.

**Q.** And the log2FC (PANC-1 [36])?
**A.** The log2FC was -0.54.

**Q.** And the log2FC (MIA PaCa-2 [37])?
**A.** Its log2FC is -0.54.

From ChEMBL document CHEMBL4020827, “Targeting Multiple Effector Pathways in Pancreatic Ductal Adenocarcinoma with a G-Quadruplex-Binding Small Molecule” (J Med Chem, 2018)
